The values that follow come from ChEMBL document CHEMBL4819144, “Structure-activity relationships of pyrimidine nucleotides containing a 5'-α,β-methylene diphosphonate at the P2Y6 receptor” (Bioorg Med Chem Lett, 2021).

Experiment [1] deals with T1, 5'-nucleotidase (Rattus norvegicus, UniProt P21588).
T1 sequence (P21588 whole entry): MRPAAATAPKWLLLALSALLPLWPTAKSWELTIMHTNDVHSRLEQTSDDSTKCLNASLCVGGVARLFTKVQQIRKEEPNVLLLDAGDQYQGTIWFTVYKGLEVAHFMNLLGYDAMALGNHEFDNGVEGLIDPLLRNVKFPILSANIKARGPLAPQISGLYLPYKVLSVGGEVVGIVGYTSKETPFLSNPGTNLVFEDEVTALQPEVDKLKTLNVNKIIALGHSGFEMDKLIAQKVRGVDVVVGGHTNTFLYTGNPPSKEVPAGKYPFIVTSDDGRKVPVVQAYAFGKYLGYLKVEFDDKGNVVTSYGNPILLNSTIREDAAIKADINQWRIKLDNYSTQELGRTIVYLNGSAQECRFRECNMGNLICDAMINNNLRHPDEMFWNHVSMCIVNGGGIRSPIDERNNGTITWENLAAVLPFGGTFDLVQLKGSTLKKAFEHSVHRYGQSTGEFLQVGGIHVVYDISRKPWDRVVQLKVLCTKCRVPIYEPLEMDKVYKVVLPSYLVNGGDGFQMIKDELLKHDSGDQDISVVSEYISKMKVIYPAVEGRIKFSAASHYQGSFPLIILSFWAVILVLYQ
The experiment is described as follows: Inhibition of rat CD73 using [3H]-AMP as substrate by radiometric assay.

Experiment [2] deals with T2, P2Y purinoceptor 6 (Homo sapiens, UniProt Q15077). The experiment is described as follows: Agonist activity at human P2Y6R expressed in 1321N1 cells assessed as calcium mobilization measured by microplate reader method. It counts as functional, cell-based. Background: Calcium flux is commonly read through the fluorescence of an indicator in the cells.
In experiment [3] the target is T2, P2Y purinoceptor 6. The experiment is described as follows: Agonist activity at human P2Y6R expressed in 1321N1 cells assessed as calcium mobilization at 3 uM measured by microplate reader method relative to control. It counts as functional, cell-based. A digest of the protocol:
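Human P2Y6R stably expressed in 1321N1 astrocytoma cells; fluorescence-based (FLIPR) Ca2+ mobilization read-out; agonist tested at a single 3 µM concentration and expressed as % activation.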

In experiment [4] the target is T2, P2Y purinoceptor 6. The experiment is described as follows: Agonist activity at human P2Y6R expressed in 1321N1 cells assessed as calcium mobilization measured by FLIPR method. Type of experiment: functional, cell-based.
The target of experiment [5] is T3, P2Y purinoceptor 14 (Homo sapiens, UniProt Q15391).
T3 sequence (Q15391 whole entry): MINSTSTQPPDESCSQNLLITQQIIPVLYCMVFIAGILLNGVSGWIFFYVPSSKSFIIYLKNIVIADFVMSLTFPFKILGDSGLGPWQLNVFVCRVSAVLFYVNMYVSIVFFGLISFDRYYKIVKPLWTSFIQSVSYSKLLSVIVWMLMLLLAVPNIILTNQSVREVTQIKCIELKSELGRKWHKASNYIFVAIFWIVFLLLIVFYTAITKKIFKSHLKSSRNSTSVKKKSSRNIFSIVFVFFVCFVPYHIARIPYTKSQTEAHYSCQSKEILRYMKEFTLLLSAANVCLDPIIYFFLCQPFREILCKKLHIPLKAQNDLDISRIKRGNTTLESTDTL
The experiment is described as follows: Binding affinity to human P2Y14 expressed in CHO cells. It counts as cell-based. The method in brief: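 Whole CHO cells stably expressing human P2Y14R; a fluorescent antagonist serves as tracer and binding is read by flow cytometry; IC50 from inhibition of tracer binding.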

In experiment [6] the target is Sigma non-opioid intracellular receptor 1 (Homo sapiens) (UniProt Q99720). The experiment is described as follows: Displacement of [3H]-Pentazocine from sigma-1 receptor (unknown origin) at 10 uM relative to control.
Experiment [7] deals with T3, P2Y purinoceptor 14. The experiment is described as follows: Agonist activity at human P2Y14 expressed in CHO cells.
In experiment [8] the target is T2, P2Y purinoceptor 6. The experiment is described as follows: Agonist activity at human P2Y6R expressed in 1321N1 cells by PLC assay. Particulars: dose 3.0 µM, time 30.0 min.
Experiment [9] is filed under the species Homo sapiens. The experiment is described as follows: Selectivity ratio of IC50 for human P2Y14 expressed in CHO cells to EC50 for human P2Y6R expressed in 1321N1 cells. It counts as cell-based. The method in brief:
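The ratio divides the hP2Y14R IC50 by the hP2Y6R EC50. The IC50 comes from flow-cytometric displacement of a fluorescent antagonist tracer in whole hP2Y14R-CHO cells.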

For experiment [10], the target named is D(3) dopamine receptor (Homo sapiens) (UniProt P35462). In words: Displacement of [3H]-N-methylspiperone from dopamine D3 receptor (unknown origin) at 10 uM relative to control. A general note: In a radioligand displacement assay an active substance lowers the binding of a labelled ligand.

A value given as a limit tells only on which side of the number the result lay.

T2 sequence (Q15077 whole entry): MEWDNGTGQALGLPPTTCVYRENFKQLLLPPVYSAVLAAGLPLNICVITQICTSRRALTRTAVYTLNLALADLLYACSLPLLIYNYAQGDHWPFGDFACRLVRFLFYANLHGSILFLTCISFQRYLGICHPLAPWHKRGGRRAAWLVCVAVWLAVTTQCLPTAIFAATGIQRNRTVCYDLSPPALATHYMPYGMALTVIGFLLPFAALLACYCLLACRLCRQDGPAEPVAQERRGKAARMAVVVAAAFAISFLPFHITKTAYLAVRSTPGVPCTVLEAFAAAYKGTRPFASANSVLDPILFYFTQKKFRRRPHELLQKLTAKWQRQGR
D(3) dopamine receptor (Homo sapiens), sequence (P35462 whole entry): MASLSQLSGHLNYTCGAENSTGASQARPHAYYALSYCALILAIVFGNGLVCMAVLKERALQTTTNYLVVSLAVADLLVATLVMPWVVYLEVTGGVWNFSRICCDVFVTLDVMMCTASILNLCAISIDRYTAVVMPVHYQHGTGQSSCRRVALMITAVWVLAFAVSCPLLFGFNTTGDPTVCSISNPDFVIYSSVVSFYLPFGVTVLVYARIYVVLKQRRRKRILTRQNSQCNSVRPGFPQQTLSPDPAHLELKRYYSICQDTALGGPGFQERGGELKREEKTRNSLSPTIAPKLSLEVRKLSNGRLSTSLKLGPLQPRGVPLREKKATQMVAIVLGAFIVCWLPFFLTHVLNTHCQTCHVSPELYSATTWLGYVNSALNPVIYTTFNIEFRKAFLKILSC
Sigma non-opioid intracellular receptor 1 (Homo sapiens), sequence (Q99720 whole entry): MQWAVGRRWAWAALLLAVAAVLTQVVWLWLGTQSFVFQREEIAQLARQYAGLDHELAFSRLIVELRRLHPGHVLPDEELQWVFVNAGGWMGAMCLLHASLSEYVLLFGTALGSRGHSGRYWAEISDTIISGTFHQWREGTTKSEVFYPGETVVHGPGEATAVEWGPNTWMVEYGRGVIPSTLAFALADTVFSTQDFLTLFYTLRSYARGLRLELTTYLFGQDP

For the compound `O=c1[nH]c(=O)n([C@@H]2O[C@H](COP(=O)(O)CP(=O)(O)O)[C@@H](O)[C@H]2O)cc1I`, the midpoint of inhibition in experiment [1], the IC50, lay at 162 nM. Also, the EC50 in [2] was found to be 49.1 nM.
For `Nc1nc(=O)n([C@@H]2O[C@H](COP(=O)(O)CP(=O)(O)O)[C@@H](O)[C@H]2O)cc1F`, the Activity in experiment [3] was found to be 5.7%.
For `Cc1cn([C@@H]2O[C@H](COP(=O)(O)CP(=O)(O)O)[C@@H](O)[C@H]2O)c(=O)[nH]/c1=N/OCc1ccccc1`, it took 321 nM to reach half-maximal inhibition in experiment [1] (IC50).
As to `O=c1[nH]/c(=N\OCc2cccc(Cl)c2)ccn1[C@@H]1O[C@H](COP(=O)(O)CP(=O)(O)O)[C@@H](O)[C@H]1O`, the concentration for a half-maximal effect (EC50) in experiment [4] and in experiment [2] was 1450 nM throughout. This compound came in with an IC50 in [5] of more than 100000 nM.
Consider `O=c1[nH]/c(=N\OCc2ccc(S(F)(F)(F)(F)F)cc2)ccn1[C@@H]1O[C@H](COP(=O)(O)CP(=O)(O)O)[C@@H](O)[C@H]1O`, for which the inhibition in experiment [6] is 59%. Besides, the EC50 in experiment [2] was found to be 1590 nM.
`O=c1[nH]c(=O)n([C@@H]2O[C@H](COP(=O)(O)CP(=O)(O)O)[C@@H](O)[C@H]2O)cc1Cl` registered an IC50 in experiment [5] of 16600 nM.
Turning to `CCCn1c(=O)ccn([C@@H]2O[C@H](COP(=O)(O)CP(=O)(O)O)[C@@H](O)[C@H]2O)c1=O`, the Activity in experiment [3] amounted to 2.7%.
Turning to `O=c1ccn([C@@H]2O[C@H](COP(=O)(O)CP(=O)(O)O)[C@@H](O)[C@H]2O)c(=O)[nH]1`, the figures for the EC50 in experiment [7] and in [8] were 11 nM and 339 nM, respectively. Further, it took 1830 nM to reach half-maximal inhibition in experiment [1] (IC50).
Take `CCn1c(=O)ccn([C@@H]2O[C@H](COP(=O)(O)CP(=O)(O)O)[C@@H](O)[C@H]2O)c1=O`: in experiment [3], the Activity amounted to 3.5%.
Same read-out and setting: the value for `Cc1cn([C@@H]2O[C@H](COP(=O)(O)CP(=O)(O)O)[C@@H](O)[C@H]2O)c(=O)nc1N` was 3%.
Take `O=c1[nH]/c(=N\OCc2ccccc2)ccn1[C@@H]1O[C@H](COP(=O)(O)CP(=O)(O)O)[C@@H](O)[C@H]1O`: in experiment [1], the IC50 came out at 112 nM.
With `O=c1ccn([C@@H]2O[C@H](COP(=O)(O)CP(=O)(O)O)[C@@H](O)[C@H]2O)c(=O)n1Cc1ccccc1`, the Activity in experiment [3] is 5.3%.
Take `O=c1[nH]/c(=N/OCc2ccccc2)c(F)cn1[C@@H]1O[C@H](COP(=O)(O)CP(=O)(O)O)[C@@H](O)[C@H]1O`: the EC50 in experiment [4] and in experiment [2] was 549 nM in each case. Moreover, the Ratio IC50/EC50 in [9] came to 39. The IC50 in experiment [1] was determined as 85 nM; in experiment [5] it was 21500 nM.
As to `COC(=O)c1ccc(CO/N=c2/ccn([C@@H]3O[C@H](COP(=O)(O)CP(=O)(O)O)[C@@H](O)[C@H]3O)c(=O)[nH]2)cc1`, in experiment [10], the inhibition amounted to 85%. The concentration for a half-maximal effect (EC50) in [2] stood at 1670 nM.
For the compound `O=c1ccn([C@@H]2O[C@H](COP(=O)(O)CP(=O)(O)O)[C@@H](O)[C@@H]2O)c(=O)[nH]1`, the Activity in [3] worked out at 2.4%.
In experiment [1], `O=c1[nH]c(=O)n([C@@H]2O[C@H](COP(=O)(O)CP(=O)(O)O)[C@@H](O)[C@H]2O)cc1F` came in with an IC50 of more than 1000 nM.
Regarding `O=c1[nH]/c(=N\OCc2ccccc2)ccn1[C@@H]1O[C@H](COP(=O)(O)OP(=O)(O)O)[C@@H](O)[C@H]1O`, the EC50 in experiment [2] is 793 nM.
`O=c1ccn([C@@H]2O[C@H](COP(=O)(O)CP(=O)(O)O)[C@@H](O)[C@H]2O)c(=S)[nH]1` came in with an EC50 in [8] of 1990 nM.
Consider `Nc1nc(=O)n([C@@H]2O[C@H](COP(=O)(O)CP(=O)(O)O)[C@@H](O)[C@H]2O)cc1I`, for which the Activity in experiment [3] was 3.4%.
`CO/N=c1/ccn([C@@H]2O[C@H](COP(=O)(O)CP(=O)(O)O)[C@@H](O)[C@H]2O)c(=O)[nH]1`: in experiment [1], the IC50 amounted to 257 nM.
In the case of `Cn1c(=O)n([C@@H]2O[C@H](COP(=O)(O)CP(=O)(O)O)[C@@H](O)[C@H]2O)cc/c1=N/OCc1ccccc1`, in experiment [3], the Activity was 3.6%.
With `O=c1[nH]c(=O)n([C@@H]2O[C@H](COP(=O)(O)CP(=O)(O)O)[C@@H](O)[C@H]2O)cc1Br`, the EC50 in [2] turned out to be 104 nM.
With `O=c1[nH]/c(=N\OCc2ccc(C(F)(F)F)cc2)ccn1[C@@H]1O[C@H](COP(=O)(O)CP(=O)(O)O)[C@@H](O)[C@H]1O`, the IC50 in [1] is 30 nM; in experiment [5], more than 100000 nM.
`CCn1c(=O)n([C@@H]2O[C@H](COP(=O)(O)CP(=O)(O)O)[C@@H](O)[C@H]2O)cc/c1=N/OCc1ccccc1`: in [3], the Activity is 5.7%.
As for `O=c1cnn([C@@H]2O[C@H](COP(=O)(O)CP(=O)(O)O)[C@@H](O)[C@H]2O)c(=O)[nH]1`, the Activity in experiment [3] came to 5.2%.
As for `O=c1[nH]/c(=N\OCc2ccc(Cl)cc2)ccn1[C@@H]1O[C@H](COP(=O)(O)CP(=O)(O)O)[C@@H](O)[C@H]1O`, in experiment [5], the IC50 is more than 100000 nM.
Regarding `CO/N=c1/ccn([C@@H]2O[C@H](COP(=O)(O)OP(=O)(O)O)[C@@H](O)[C@H]2O)c(=O)[nH]1`, the EC50 in experiment [2] was 493 nM.

In general, IC50 refers to the point on the concentration scale where inhibition reaches its midpoint. A high value points to weaker potency. As a reminder, the EC50 is the concentration giving half of the maximal effect. By inhibition is commonly meant the share of the control response that was lost under treatment. A low value points to little suppression.
